Laboratory results taken from ChEMBL document CHEMBL1833880, “Biologically active arborinane-type triterpenoids and anthraquinones from Rubia yunnanensis” (J Nat Prod, 2011).
pIC50: −log10 of the molar value. In brackets after ≈: the same amount, converted by molar mass. Activity calls are given as the source filed them. No cut-off for these calls is given here.

How the values were obtained:
A549 [1] = test: Cytotoxicity against human A549 cells at >10 uM after 48 hrs by SRB assay; format: functional, cell-based
SMMC-7721 [2] = test: Cytotoxicity against human SMMC7721 cells at >10 uM after 48 hrs by SRB assay; format: functional, cell-based
HeLa [3] = test: Cytotoxicity against human HeLa cells after 48 hrs by SRB assay; format: functional, cell-based
Procedure, shortened: (§1)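 Cells plated 24 h, then exposed to serial dilutions up to 20 μg/mL for 48 h at 37 °C in 5% CO2. They were fixed with cold 50% TCA for 1 h at 4 °C, stained with 0.4% SRB in 1% acetic acid for 15 min, and the bound dye was dissolved in 10 mM Tris base. Absorbance was read at 560 nm. IC50 was taken from triplicate tests.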

Staphylococcus aureus = test: Antibacterial activity against Staphylococcus aureus CGMCC1.2465 after 24 hrs by turbidimetric method; format: functional; conditions: for MIC50: CGMCC1.2465, 24 h
Procedure, shortened: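 Inoculum was adjusted by OD620 to McFarland 0.5 and diluted to 1 × 10^6 cfu/mL. It was exposed to serial dilutions up to 25 μg/mL in Mueller-Hinton broth at 37 °C for 24 h, and absorbance was read at 620 nm. MIC50 was taken from triplicate tests. Ampicillin was the reference.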

SMMC-7721 [4] = test: Cytotoxicity against human SMMC7721 cells after 48 hrs by SRB assay; format: functional, cell-based; conditions: SMMC-7721, 48 h
Procedure, shortened: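 Cells seeded 24 h, then exposed to serial dilutions (top concentration 20 μg/mL) for 48 h at 37 °C, 5% CO2. Fixed with ice-cold 50% TCA at 4 °C for 1 h, stained 15 min with 0.4% SRB in 1% acetic acid, dye solubilized in 10 mM Tris base, absorbance at 560 nm. Triplicate; IC50 reported. Paclitaxel and camptothecin as positive controls.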

Candida albicans = test: microbe, parasite or virus in culture; format: functional; conditions: CGMCC 2.2086, 24 h
HeLa [5] = test: Cytotoxicity against human HeLa cells at >10 uM after 48 hrs by SRB assay; format: functional, cell-based
A549 [6] = test: Cytotoxicity against human A549 cells after 48 hrs by SRB assay; format: functional, cell-based; conditions: A549, 48 h; procedure, shortened: as §1

| SMILES | Activity (A549 [1]) | Activity (SMMC-7721 [2]) | pIC50 (HeLa [3]) | further results |
| --- | --- | --- | --- | --- |
| CC(=O)O[C@@H]1C[C@@H](C(C)C)[C@]2(CO)CC[C@@]3(C)[C@H]4C(=CC[C@]3(C)[C@@H]12)[C@@]1(C)C=CC(=O)C(C)(C)[C@@H]1C[C@@H]4O | inactive | inactive | 5.10 | – |
| CC(=O)OC[C@@]12CC[C@@]3(C)[C@H]4C(=CC[C@]3(C)[C@H]1[C@H](O)C[C@H]2C(C)C)[C@@]1(C)CC[C@H](O[C@@H]2O[C@H](CO[C@@H]3O[C@H](CO)[C@@H](O)[C@H](O)[C@H]3O)[C@@H](O)[C@H](O)[C@H]2O)C(C)(C)[C@@H]1C[C@@H]4O | inactive | inactive | 5.66 | – |
| CC(=O)OC[C@H]1O[C@@H](Oc2cc3c(c(O)c2C)C(=O)c2ccc(O)cc2C3=O)[C@H](O[C@@H]2O[C@@H](C)[C@H](O)[C@@H](O)[C@H]2O)[C@@H](O)[C@@H]1O | inactive | inactive | 5.38 | – |
| O=C1c2ccccc2C(=O)c2cc(CO)c(O)cc21 | inactive | inactive | 5.52 | – |
| Cc1c(O)cc2c(c1O)C(=O)c1ccc(O)cc1C2=O | – | – | – | MIC50 (Staphylococcus aureus): 21.5 µM (≈ 5.81 µg/mL) |
| COC1=CC(=O)c2ccccc2C1=O [2-Methoxy-1,4-naphthoquinone] | inactive | – | – | pIC50 (SMMC-7721 [4]): 5.37; Activity (Staphylococcus aureus): inactive; MIC50 (Candida albicans): 16 µM (≈ 3.01 µg/mL); Activity (HeLa [5]): inactive |
| CC1(C)S[C@@H]2[C@H](NC(=O)[C@H](N)c3ccccc3)C(=O)N2[C@H]1C(=O)O [AMPICILLIN] | – | – | – | MIC50 (Staphylococcus aureus): 0.1 µM (≈ 0.0349 µg/mL) |
| CC[C@@]1(O)C(=O)OCc2c1cc1n(c2=O)Cc2cc3ccccc3nc2-1 [CAMPTOTHECIN] | – | – | – | pIC50 (SMMC-7721 [4]): 8.52 |
| Clc1ccc(COC(Cn2ccnc2)c2ccc(Cl)cc2Cl)c(Cl)c1 (stereo not drawn) [MICONAZOLE NITRATE] | – | – | – | MIC50 (Candida albicans): 0.9 µM |
| CC(=O)O[C@H]1C(=O)[C@@]2(C)[C@H]([C@H](OC(=O)c3ccccc3)[C@]3(O)C[C@H](OC(=O)[C@H](O)[C@@H](NC(=O)c4ccccc4)c4ccccc4)C(C)=C1C3(C)C)[C@]1(OC(C)=O)CO[C@@H]1C[C@@H]2O [PACLITAXEL] | – | – | 6.22 | – |
| CC(=O)O[C@@H]1C[C@@H](C(C)C)[C@]2(CO)CC[C@@]3(C)[C@H]4C(=CC[C@]3(C)[C@@H]12)[C@@]1(C)CC[C@H](O)C(C)(C)[C@@H]1C[C@@H]4O [RUBIARBONOL G] | – | inactive | 5.66 | pIC50 (A549 [6]): 5.15; MIC50 (Staphylococcus aureus): > 25 µM; MIC50 (Candida albicans): 10.8 µM (≈ 5.58 µg/mL) |
| CC(C)[C@@H]1C[C@@H](O)[C@H]2[C@@]1(C)CC[C@@]1(C)C3=CC[C@H]4C(C)(C)[C@@H](O)CC[C@]4(C)C3=CC[C@]21C [RUBIYUNNANOL A] | – | inactive | – | pIC50 (A549 [6]): 5.01; pIC50 (HeLa [5]): < 5.00 |
| CC(C)[C@@H]1CC=C2[C@@]1(C)CC[C@@]1(C)[C@H]3C(=CC[C@]21C)[C@@]1(C)CC[C@H](O)C(C)(C)[C@@H]1C[C@@H]3O [RUBIYUNNANOL B] | – | inactive | 5.28 | pIC50 (A549 [6]): 5.09 |
